Numbered stars: 1 amine (or outer) side, 2 acyl side, 3 side chain; on linkers, the order of the positions; unused ones are H or OH. Bridge positions count the residues as written; N and C are the ends. Square brackets hold non-standard residues; d marks the D form. Peptide text beside a SMILES is read from it. * marks the point of attachment. Fluorescein(5-NHCS) = O=C1OC2(c3ccc(O)cc3Oc3cc(O)ccc32)c2cc(NC(=S)*)ccc21; Gly(N-but-3-enyl) = O=C(CN(CCC=[*:3])[*:1])[*:2]; X3 = O=C(CN(CCCCCCC=[*:3])[*:1])[*:2]; X5 = O=C(CN(CCCCCC=[*:3])[*:1])[*:2]; X4 = O=C(CN(CCCCC=[*:3])[*:1])[*:2]; X1 = O=C(CN(CCCC=[*:3])[*:1])[*:2]; X2 = O=C(CN(CC=[*:3])[*:1])[*:2]; NAllylGly = C=CCNCC(=O)O; Ava = NCCCCC(=O)O
Molecular target: T1, Tumor susceptibility gene 101 protein (Homo sapiens, UniProt Q99816)
T1 sequence (Q99816 whole entry): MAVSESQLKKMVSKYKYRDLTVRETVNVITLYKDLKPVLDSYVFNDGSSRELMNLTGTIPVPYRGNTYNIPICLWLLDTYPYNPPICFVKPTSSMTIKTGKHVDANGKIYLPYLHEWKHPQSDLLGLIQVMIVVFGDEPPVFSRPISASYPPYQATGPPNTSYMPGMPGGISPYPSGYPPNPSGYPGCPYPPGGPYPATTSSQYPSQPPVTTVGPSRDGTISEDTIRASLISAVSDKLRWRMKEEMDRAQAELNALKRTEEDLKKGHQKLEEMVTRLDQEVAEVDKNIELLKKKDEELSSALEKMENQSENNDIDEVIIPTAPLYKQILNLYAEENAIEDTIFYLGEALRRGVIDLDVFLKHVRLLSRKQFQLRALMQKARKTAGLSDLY
Experiment: Binding affinity to ubiquitin E2 variant domain of human Tsg101 by fluorescent anisotropy
Settings: not given

Kd | Structure (SMILES)
171 µM | C[C@@H]1NC(=O)[C@H]([C@@H](C)O)NC(=O)[C@@H]2CCCN2C(=O)CN(C(=O)[C@@H]2CCCN2C(=O)CCCCNC(=S)Nc2ccc3c(c2)C2(OC3=O)c3ccc(O)cc3Oc3cc(O)ccc32)CC/C=C\CN(CC(=O)N[C@@H](CCC(=O)O)C(N)=O)C(=O)[C@@H]2CCCN2C(=O)[C@@H]2CCCN2C1=O ({Fluorescein(5-NHCS)-Ava}-P[Gly(N-but-3-enyl)]PTAPP[X2]E-NH2; staple (Z) 2-8)
> 500 µM | C[C@@H]1NC(=O)[C@H]([C@@H](C)O)NC(=O)[C@@H]2CCCN2C(=O)CN(C(=O)[C@@H]2CCCN2C(=O)CCCCNC(=S)Nc2ccc3c(c2)C2(OC3=O)c3ccc(O)cc3Oc3cc(O)ccc32)CCCC=CCN(CC(=O)N[C@@H](CCC(=O)O)C(N)=O)C(=O)[C@@H]2CCCN2C(=O)[C@@H]2CCCN2C1=O ({Fluorescein(5-NHCS)-Ava}-P[X1]PTAPP[X2]E-NH2; staple 2-8)
218 µM | C[C@@H]1NC(=O)[C@H]([C@@H](C)O)NC(=O)[C@@H]2CCCN2C(=O)CN(C(=O)[C@@H]2CCCN2C(=O)CCCCNC(=S)Nc2ccc3c(c2)C2(OC3=O)c3ccc(O)cc3Oc3cc(O)ccc32)C/C=C\CN(CC(=O)N[C@@H](CCC(=O)O)C(N)=O)C(=O)[C@@H]2CCCN2C(=O)[C@@H]2CCCN2C1=O ({Fluorescein(5-NHCS)-Ava}-P[X2]PTAPP[X2]E-NH2; staple (Z) 2-8)
> 500 µM | C[C@@H]1NC(=O)[C@H]([C@@H](C)O)NC(=O)[C@@H]2CCCN2C(=O)CN(C(=O)[C@@H]2CCCN2C(=O)CCCCNC(=S)Nc2ccc3c(c2)C2(OC3=O)c3ccc(O)cc3Oc3cc(O)ccc32)CCCC/C=C/CN(CC(=O)N[C@@H](CCC(=O)O)C(N)=O)C(=O)[C@@H]2CCCN2C(=O)[C@@H]2CCCN2C1=O ({Fluorescein(5-NHCS)-Ava}-P[X4]PTAPP[X2]E-NH2; staple (E) 2-8)
> 500 µM | C[C@@H]1NC(=O)[C@H]([C@@H](C)O)NC(=O)[C@@H]2CCCN2C(=O)CN(C(=O)[C@@H]2CCCN2C(=O)CCCCNC(=S)Nc2ccc3c(c2)C2(OC3=O)c3ccc(O)cc3Oc3cc(O)ccc32)CCCCC/C=C\CN(CC(=O)N[C@@H](CCC(=O)O)C(N)=O)C(=O)[C@@H]2CCCN2C(=O)[C@@H]2CCCN2C1=O ({Fluorescein(5-NHCS)-Ava}-P[X5]PTAPP[X2]E-NH2; staple (Z) 2-8)

Further lines, the compound ahead of its results:

Structure (SMILES) | Kd
C[C@@H]1NC(=O)[C@H]([C@@H](C)O)NC(=O)[C@@H]2CCCN2C(=O)[C@H](CCC(=O)O)NC(=O)CN(C(=O)CCCCNC(=S)Nc2ccc3c(c2)C2(OC3=O)c3ccc(O)cc3Oc3cc(O)ccc32)CCC=CCN(CC(N)=O)C(=O)[C@H](CCC(=O)O)NC(=O)[C@@H]2CCCN2C(=O)[C@@H]2CCCN2C1=O | > 500 µM
C=CCN(CC(=O)N1CCC[C@H]1C(=O)N[C@H](C(=O)N[C@@H](C)C(=O)N1CCC[C@H]1C(=O)N1CCC[C@H]1C(=O)N(CC=C)CC(=O)N[C@@H](CCC(=O)O)C(N)=O)[C@@H](C)O)C(=O)[C@@H]1CCCN1C(=O)CCCCNC(=S)Nc1ccc2c(c1)C1(OC2=O)c2ccc(O)cc2Oc2cc(O)ccc21 ({Fluorescein(5-NHCS)-Ava}-P[NAllylGly]PTAPP[NAllylGly]E-NH2) | 590 µM
C[C@@H]1NC(=O)[C@H]([C@@H](C)O)NC(=O)[C@@H]2CCCN2C(=O)[C@H](CCC(=O)O)NC(=O)CN(C(=O)CCCCNC(=S)Nc2ccc3c(c2)C2(OC3=O)c3ccc(O)cc3Oc3cc(O)ccc32)C/C=C\CCCCCCN(CC(=O)N[C@@H](CCC(=O)O)C(N)=O)C(=O)[C@@H]2CCCN2C(=O)[C@@H]2CCCN2C1=O ({Fluorescein(5-NHCS)-Ava}-[X2]EPTAPP[X3]E-NH2; staple (Z) 1-8) | > 500 µM
C[C@@H]1NC(=O)[C@H]([C@@H](C)O)NC(=O)[C@@H]2CCCN2C(=O)[C@H](CCC(=O)O)NC(=O)CN(C(=O)CCCCNC(=S)Nc2ccc3c(c2)C2(OC3=O)c3ccc(O)cc3Oc3cc(O)ccc32)CCCCC/C=C/CN(CC(=O)N[C@@H](CCC(=O)O)C(N)=O)C(=O)[C@@H]2CCCN2C(=O)[C@@H]2CCCN2C1=O ({Fluorescein(5-NHCS)-Ava}-[X5]EPTAPP[X2]E-NH2; staple (E) 1-8) | > 500 µM

Tested on: HeLa
Experiment: Cellular uptake in human HeLa cells assessed as fluorescence intensity by FACS analysis relative to control
Type: ADME, cell-based
Settings: in the assay text read “fluorescence microscopy” for “FACS analysis”
Procedure, shortened: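 Uptake of FITC-tagged peptide-peptoid hybrids was measured by fluorescence microscopy. The value is the average fluorescence intensity of treated cells, quantified from at least 20 cells taken from 4–6 fields, each field holding about 5 cells.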

Drug uptake | Structure (SMILES)
74% | C=CCN(CC(=O)N1CCC[C@H]1C(=O)N[C@H](C(=O)N[C@@H](C)C(=O)N1CCC[C@H]1C(=O)N1CCC[C@H]1C(=O)N(CC=C)CC(=O)N[C@@H](CCC(=O)O)C(N)=O)[C@@H](C)O)C(=O)[C@@H]1CCCN1C(=O)CCCCNC(=S)Nc1ccc2c(c1)C1(OC2=O)c2ccc(O)cc2Oc2cc(O)ccc21 ({Fluorescein(5-NHCS)-Ava}-P[NAllylGly]PTAPP[NAllylGly]E-NH2)

From ChEMBL document CHEMBL1153736, “Application of ring-closing metathesis macrocyclization to the development of Tsg101-binding antagonists” (Bioorg Med Chem Lett, 2010)
